Activity, IC50 and Ratio data for two compounds are collected here from ChEMBL document CHEMBL2331324, “Synthesis and biological evaluation of guanidino analogues of roscovitine” (Eur J Med Chem, 2013).

The target of test [1] is Serine/threonine-protein kinase 33 (Homo sapiens) (UniProt Q9BYT3). As to the kind of experiment: Inhibition of recombinant STK33 (unknown origin) assessed as residual activity using [gamma-33P]ATP as substrate at 1 uM. An outline of the steps: (§1)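 Kinase panel screen with each compound at 1 µM, in duplicate. Reactions were started with [γ-33P]ATP (800 cpm/pmol) at 5, 20 or 50 µM, chosen per enzyme to be at or below its ATP Km. Reactions were stopped with phosphoric acid and spotted onto P81 filters. Results are given as residual kinase activity.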

Test [2] concerns the target Eukaryotic translation initiation factor 2-alpha kinase 3 (Homo sapiens) (UniProt Q9NZJ5). The test is described as follows: Inhibition of recombinant EIF2AK3 (unknown origin) assessed as residual activity using [gamma-33P]ATP as substrate at 1 uM. An outline of the steps:
(§2)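 Recombinant kinase panel screened at 1 µM in duplicate. Reactions started with [γ-33P]ATP (800 cpm/pmol) at 5, 20 or 50 µM, chosen to sit at or below each enzyme's ATP Km. Stopped with phosphoric acid and spotted onto P81 filters. Result given as residual kinase activity.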

Test [3] addresses Calcium/calmodulin-dependent protein kinase type 1 (Homo sapiens) (UniProt Q14012). As to the kind of experiment: Inhibition of recombinant CAMK1 (unknown origin) assessed as residual activity using [gamma-33P]ATP as substrate at 1 uM. An outline of the steps: as §2
The subject of test [4] is MCF7. As to the kind of experiment: Cytotoxicity against human MCF7 cells assessed as inhibition of cell viability after 72 hrs by calcien AM dye based fluorescence analysis. In kind it is functional. The settings on record: MCF7, 72 h. An outline of the steps: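 MCF7 cells grown in DMEM with 10% FBS, 2 mM glutamine, penicillin and streptomycin at 37 °C and 5% CO2. About 10,000 cells per well, left 4 h, then a concentration range added in triplicate, DMSO ≤0.5% final. After 72 h, 1 µg/ml calcein AM (final) for 1 h; fluorescence read at 485/538 nm. Viability given as % of control; IC50 read graphically from dose-response curves; mean of ≥3 independent experiments.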

For test [5], the target named is Aurora kinase A/B (Homo sapiens) (UniProt Q96GD4+O14965). The test is described as follows: Activity at Aurora kinase A/B in human MCF7 cells assessed as histone H3 phosphorylation at Ser10 at 100 uM after 24 hrs by flow cytometry relative to untreated control. It counts as cell-based. The essentials:
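Flow cytometry on MCF7 cells exposed 24 h to 100 µM. About one million cells fixed in 90% methanol, rehydrated, and labelled with primary antibody to pH3 Ser10, then an Alexa Fluor 488 secondary. Alexa read at 488/525 nm (ex/em). The value is the fraction of pH3-positive cells in treated cultures divided by that in untreated control.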

Test [6] has as its target Serine/threonine-protein kinase Chk1 (Homo sapiens) (UniProt O14757). As to the kind of experiment: Inhibition of recombinant CHK1 (unknown origin) assessed as residual activity using [gamma-33P]ATP as substrate at 1 uM. The essentials:
as §2

Test [7] addresses Serine/threonine-protein kinase TBK1 (Homo sapiens) (UniProt Q9UHD2). The test is described as follows: Inhibition of recombinant TBK1 (unknown origin) assessed as residual activity using [gamma-33P]ATP as substrate at 1 uM. The essentials: as §1
For test [8], the target named is Fibroblast growth factor receptor 1 (Homo sapiens) (UniProt P11362). The test is described as follows: Inhibition of recombinant FGF-R1 (unknown origin) assessed as residual activity using [gamma-33P]ATP as substrate at 1 uM. An outline of the steps:
as §2

The target of test [9] is Aurora kinase A (Homo sapiens) (UniProt O14965). The test is described as follows: Inhibition of recombinant AURA (unknown origin) assessed as residual activity using [gamma-33P]ATP as substrate at 1 uM. The essentials: as §2
Test [10] addresses Tyrosine-protein kinase ZAP-70 (Homo sapiens) (UniProt P43403). The test is described as follows: Inhibition of recombinant ZAP70 (unknown origin) assessed as residual activity using [gamma-33P]ATP as substrate at 1 uM. An outline of the steps: as §1
Test [11] has as its target Cyclin-dependent kinase 2/cyclin E1 (Homo sapiens, UniProt P24941). The test is described as follows: Inhibition of recombinant CDK2/cyclin E (unknown origin) using histone H1 as substrate in presence of [gamma-33P]ATP. It counts as protein-complex assay.
Test [12] has as its target Aurora kinase B (Homo sapiens) (UniProt Q96GD4). The test is described as follows: Inhibition of recombinant AURB (unknown origin) assessed as residual activity using [gamma-33P]ATP as substrate at 1 uM. The essentials: as §2
The species named for test [13] is Homo sapiens. As to the kind of experiment: Inhibition of recombinant CK1 (unknown origin) assessed as residual activity using [gamma-33P]ATP as substrate at 1 uM. An outline of the steps: as §2
Test [14] has as its target Mitogen-activated protein kinase kinase kinase 9 (Homo sapiens) (UniProt P80192). The test is described as follows: Inhibition of recombinant MLK1 (unknown origin) assessed as residual activity using [gamma-33P]ATP as substrate at 1 uM. The essentials:
(§3)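 Selectivity panel run under previously published conditions. Screened at 1 μM in duplicate. Reactions started with [γ-33P]ATP (800 cpm/pmol) at 5, 20 or 50 μM, chosen to be at or below each enzyme's ATP Km. Stopped with phosphoric acid, spotted onto P81 filters. Result expressed as residual kinase activity.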

Test [15] deals with High affinity nerve growth factor receptor (Homo sapiens) (UniProt P04629). The test is described as follows: Inhibition of recombinant TRKA (unknown origin) assessed as residual activity using [gamma-33P]ATP as substrate at 1 uM. An outline of the steps: as §1
The target of test [16] is Receptor-interacting serine/threonine-protein kinase 2 (Homo sapiens) (UniProt O43353). As to the kind of experiment: Inhibition of recombinant RIPK2 (unknown origin) assessed as residual activity using [gamma-33P]ATP as substrate at 1 uM. An outline of the steps:
as §3

In test [17] the target is Ribosomal protein S6 kinase alpha-3 (Homo sapiens) (UniProt P51812). As to the kind of experiment: Inhibition of recombinant RSK2 (unknown origin) assessed as residual activity using [gamma-33P]ATP as substrate at 1 uM. An outline of the steps: as §1
The target of test [18] is Casein kinase II (Homo sapiens) (UniProt P67870+P68400+P19784). The test is described as follows: Inhibition of recombinant CK2 (unknown origin) assessed as residual activity using [gamma-33P]ATP as substrate at 1 uM. It counts as protein-complex assay. The essentials: as §2
In test [19] the target is Rho-associated protein kinase 2 (Homo sapiens) (UniProt O75116). As to the kind of experiment: Inhibition of recombinant ROCK2 (unknown origin) assessed as residual activity using [gamma-33P]ATP as substrate at 1 uM. The essentials: as §3
For test [20], the target named is Homeodomain-interacting protein kinase 1 (Homo sapiens) (UniProt Q86Z02). As to the kind of experiment: Inhibition of recombinant HIPK1 (unknown origin) assessed as residual activity using [gamma-33P]ATP as substrate at 1 uM. The essentials:
as §2

Test [21] deals with Serine/threonine-protein kinase Nek6 (Homo sapiens) (UniProt Q9HC98). As to the kind of experiment: Inhibition of recombinant NEK6 (unknown origin) assessed as residual activity using [gamma-33P]ATP as substrate at 1 uM. An outline of the steps:
as §3

Test [22] concerns the target Dual specificity protein kinase CLK2 (Homo sapiens) (UniProt P49760). As to the kind of experiment: Inhibition of recombinant CLK2 (unknown origin) assessed as residual activity using [gamma-33P]ATP as substrate at 1 uM. An outline of the steps: as §2
The target of test [23] is Serine/threonine-protein kinase Chk2 (Homo sapiens) (UniProt O96017). The test is described as follows: Inhibition of recombinant CHK2 (unknown origin) assessed as residual activity using [gamma-33P]ATP as substrate at 1 uM. The essentials:
as §2

The target in test [24] is Serine/threonine-protein kinase 16 (Homo sapiens) (UniProt O75716). The test is described as follows: Inhibition of recombinant MPSK1 (unknown origin) assessed as residual activity using [gamma-33P]ATP as substrate at 1 uM. The essentials:
as §3

Sequence of High affinity nerve growth factor receptor (Homo sapiens) (P04629 33-796 limits assumed): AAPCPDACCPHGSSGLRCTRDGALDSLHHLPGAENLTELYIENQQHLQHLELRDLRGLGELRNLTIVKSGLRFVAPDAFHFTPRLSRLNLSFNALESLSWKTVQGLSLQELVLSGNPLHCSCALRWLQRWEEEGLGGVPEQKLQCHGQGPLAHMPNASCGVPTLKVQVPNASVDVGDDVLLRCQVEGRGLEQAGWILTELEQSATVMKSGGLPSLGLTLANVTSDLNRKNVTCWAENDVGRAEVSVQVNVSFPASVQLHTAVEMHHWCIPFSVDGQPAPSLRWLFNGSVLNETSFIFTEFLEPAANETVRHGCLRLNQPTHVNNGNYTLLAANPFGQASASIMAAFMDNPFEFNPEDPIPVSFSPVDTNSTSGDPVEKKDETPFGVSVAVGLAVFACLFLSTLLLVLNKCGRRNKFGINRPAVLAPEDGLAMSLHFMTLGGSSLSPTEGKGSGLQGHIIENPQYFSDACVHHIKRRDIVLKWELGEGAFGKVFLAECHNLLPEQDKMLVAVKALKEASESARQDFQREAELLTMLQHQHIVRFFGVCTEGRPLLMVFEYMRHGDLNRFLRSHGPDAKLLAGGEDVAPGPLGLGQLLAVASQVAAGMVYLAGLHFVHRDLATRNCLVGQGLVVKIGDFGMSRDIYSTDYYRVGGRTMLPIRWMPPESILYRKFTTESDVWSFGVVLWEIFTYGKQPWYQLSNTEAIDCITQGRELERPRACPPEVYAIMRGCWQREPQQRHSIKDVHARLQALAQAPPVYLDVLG
Sequence of Homeodomain-interacting protein kinase 1 (Homo sapiens) (Q86Z02 whole entry, looked up): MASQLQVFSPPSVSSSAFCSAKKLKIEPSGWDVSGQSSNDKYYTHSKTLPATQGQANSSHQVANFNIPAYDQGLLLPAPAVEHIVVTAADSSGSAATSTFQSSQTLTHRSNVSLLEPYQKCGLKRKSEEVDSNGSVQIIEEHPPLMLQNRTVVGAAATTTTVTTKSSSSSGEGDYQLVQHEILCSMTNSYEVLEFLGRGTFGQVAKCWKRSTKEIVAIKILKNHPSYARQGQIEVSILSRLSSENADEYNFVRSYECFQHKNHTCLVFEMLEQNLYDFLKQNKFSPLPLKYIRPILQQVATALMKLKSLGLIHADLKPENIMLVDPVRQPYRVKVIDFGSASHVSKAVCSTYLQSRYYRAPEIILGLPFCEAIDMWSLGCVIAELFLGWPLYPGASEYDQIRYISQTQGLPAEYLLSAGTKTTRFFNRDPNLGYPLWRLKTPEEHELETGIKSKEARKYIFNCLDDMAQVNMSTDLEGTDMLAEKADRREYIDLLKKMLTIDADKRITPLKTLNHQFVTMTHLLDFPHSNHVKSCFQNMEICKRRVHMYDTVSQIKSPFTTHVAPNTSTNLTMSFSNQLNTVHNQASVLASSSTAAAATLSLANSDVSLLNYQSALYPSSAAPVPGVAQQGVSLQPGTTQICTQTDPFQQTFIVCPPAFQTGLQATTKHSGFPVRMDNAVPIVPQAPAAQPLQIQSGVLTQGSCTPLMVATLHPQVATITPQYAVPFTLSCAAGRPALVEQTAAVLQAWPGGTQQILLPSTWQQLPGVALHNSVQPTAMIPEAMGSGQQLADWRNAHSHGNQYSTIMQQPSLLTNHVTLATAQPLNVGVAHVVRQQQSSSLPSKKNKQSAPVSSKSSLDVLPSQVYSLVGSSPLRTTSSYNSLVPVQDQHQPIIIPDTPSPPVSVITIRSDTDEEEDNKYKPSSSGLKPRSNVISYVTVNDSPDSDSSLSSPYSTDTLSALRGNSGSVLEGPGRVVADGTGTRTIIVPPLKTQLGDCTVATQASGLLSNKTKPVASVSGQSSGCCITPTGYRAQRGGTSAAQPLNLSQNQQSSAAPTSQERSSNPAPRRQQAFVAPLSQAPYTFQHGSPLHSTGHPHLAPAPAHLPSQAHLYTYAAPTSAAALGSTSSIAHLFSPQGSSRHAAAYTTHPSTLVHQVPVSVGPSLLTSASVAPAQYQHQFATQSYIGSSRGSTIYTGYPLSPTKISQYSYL
Sequence of Eukaryotic translation initiation factor 2-alpha kinase 3 (Homo sapiens) (Q9NZJ5 whole entry): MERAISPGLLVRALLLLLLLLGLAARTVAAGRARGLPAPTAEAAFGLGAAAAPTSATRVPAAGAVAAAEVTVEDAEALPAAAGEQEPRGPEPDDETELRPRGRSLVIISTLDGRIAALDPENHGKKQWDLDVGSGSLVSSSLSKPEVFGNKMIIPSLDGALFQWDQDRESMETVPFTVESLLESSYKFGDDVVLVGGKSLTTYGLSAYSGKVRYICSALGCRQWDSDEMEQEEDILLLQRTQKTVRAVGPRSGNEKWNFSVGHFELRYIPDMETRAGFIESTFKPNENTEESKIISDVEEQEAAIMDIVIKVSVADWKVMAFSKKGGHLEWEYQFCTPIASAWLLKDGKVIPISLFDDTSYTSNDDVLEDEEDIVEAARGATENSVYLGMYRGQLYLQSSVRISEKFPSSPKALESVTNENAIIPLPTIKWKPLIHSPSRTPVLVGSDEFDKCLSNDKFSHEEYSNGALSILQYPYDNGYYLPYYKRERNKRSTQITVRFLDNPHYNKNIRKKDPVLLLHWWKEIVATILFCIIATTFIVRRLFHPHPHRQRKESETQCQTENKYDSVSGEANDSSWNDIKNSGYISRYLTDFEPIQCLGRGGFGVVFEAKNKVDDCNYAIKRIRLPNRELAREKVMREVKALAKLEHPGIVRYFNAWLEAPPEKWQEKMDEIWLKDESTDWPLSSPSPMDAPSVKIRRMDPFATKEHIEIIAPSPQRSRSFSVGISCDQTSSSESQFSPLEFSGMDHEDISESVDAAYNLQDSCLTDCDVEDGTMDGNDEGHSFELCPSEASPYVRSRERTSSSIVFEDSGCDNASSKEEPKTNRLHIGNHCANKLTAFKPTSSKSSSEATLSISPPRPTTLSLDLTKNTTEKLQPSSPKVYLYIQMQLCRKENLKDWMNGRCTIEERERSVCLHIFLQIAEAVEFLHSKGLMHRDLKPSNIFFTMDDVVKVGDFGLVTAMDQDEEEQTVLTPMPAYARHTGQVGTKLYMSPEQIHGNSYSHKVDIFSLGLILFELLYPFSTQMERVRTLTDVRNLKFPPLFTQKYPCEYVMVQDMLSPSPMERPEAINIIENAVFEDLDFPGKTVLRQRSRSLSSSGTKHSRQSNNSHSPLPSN
Sequence of Fibroblast growth factor receptor 1 (Homo sapiens) (P11362 22-822 limits assumed): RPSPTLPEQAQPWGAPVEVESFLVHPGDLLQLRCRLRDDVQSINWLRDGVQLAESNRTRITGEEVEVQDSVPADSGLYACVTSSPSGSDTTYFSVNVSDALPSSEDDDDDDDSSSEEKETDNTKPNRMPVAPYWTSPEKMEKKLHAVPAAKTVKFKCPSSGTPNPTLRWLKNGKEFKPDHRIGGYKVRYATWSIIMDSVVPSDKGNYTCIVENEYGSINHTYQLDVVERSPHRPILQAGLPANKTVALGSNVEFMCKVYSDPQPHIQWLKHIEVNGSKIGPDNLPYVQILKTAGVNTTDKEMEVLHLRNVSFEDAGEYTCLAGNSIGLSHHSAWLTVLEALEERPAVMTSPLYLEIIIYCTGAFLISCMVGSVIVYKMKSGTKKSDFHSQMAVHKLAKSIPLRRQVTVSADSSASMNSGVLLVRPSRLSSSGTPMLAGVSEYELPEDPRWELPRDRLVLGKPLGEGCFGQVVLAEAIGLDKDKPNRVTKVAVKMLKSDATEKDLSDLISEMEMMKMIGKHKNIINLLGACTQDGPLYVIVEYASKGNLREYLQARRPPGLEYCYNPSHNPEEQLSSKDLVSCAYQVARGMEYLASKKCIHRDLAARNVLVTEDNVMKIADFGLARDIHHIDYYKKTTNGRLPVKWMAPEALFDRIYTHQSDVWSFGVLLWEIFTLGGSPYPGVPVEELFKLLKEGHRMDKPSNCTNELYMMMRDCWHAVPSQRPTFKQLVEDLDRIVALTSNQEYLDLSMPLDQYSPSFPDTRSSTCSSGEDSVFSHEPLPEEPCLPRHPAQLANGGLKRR
Sequence of Tyrosine-protein kinase ZAP-70 (Homo sapiens) (P43403 whole entry): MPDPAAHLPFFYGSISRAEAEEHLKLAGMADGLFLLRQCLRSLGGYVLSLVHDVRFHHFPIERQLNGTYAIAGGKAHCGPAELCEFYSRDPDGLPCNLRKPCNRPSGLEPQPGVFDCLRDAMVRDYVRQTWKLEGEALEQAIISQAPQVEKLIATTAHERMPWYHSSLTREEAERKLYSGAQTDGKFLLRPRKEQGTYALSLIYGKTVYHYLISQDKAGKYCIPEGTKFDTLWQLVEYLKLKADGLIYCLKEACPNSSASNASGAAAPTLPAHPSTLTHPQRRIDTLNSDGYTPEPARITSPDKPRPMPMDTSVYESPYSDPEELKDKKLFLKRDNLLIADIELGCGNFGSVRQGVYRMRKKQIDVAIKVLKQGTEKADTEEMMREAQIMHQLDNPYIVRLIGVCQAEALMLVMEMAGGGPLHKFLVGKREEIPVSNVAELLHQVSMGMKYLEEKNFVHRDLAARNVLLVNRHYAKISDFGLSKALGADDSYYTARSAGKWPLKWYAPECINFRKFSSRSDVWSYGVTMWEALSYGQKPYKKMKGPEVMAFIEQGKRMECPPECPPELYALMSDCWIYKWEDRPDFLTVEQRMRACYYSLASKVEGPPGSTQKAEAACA
Sequence of Calcium/calmodulin-dependent protein kinase type 1 (Homo sapiens) (Q14012 whole entry, looked up): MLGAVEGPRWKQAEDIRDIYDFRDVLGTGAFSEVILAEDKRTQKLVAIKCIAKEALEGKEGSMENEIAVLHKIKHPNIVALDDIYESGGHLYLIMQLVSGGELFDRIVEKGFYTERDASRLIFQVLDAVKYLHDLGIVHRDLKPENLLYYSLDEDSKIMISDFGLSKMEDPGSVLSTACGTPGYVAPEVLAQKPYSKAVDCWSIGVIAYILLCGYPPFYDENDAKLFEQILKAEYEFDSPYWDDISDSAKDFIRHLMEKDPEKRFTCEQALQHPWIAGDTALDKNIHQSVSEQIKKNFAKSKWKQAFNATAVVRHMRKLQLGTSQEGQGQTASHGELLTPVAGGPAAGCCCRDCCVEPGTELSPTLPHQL

One may read the IC50 as the point on the concentration scale where inhibition reaches its midpoint. For the compound `CC[C@@H](CO)Nc1nc(NC(=N)N)c2ncn(C(C)C)c2n1`, the Activity is 9% in [1]; 11% in test [2]; 24% in test [3]; 46% in test [6]; 90% in test [7]; 5% in test [8]. The Activity is 30% in test [9]; 109% in test [10]; 70% in test [12]; 21% in [13]; 31% in test [14]; 28% in test [15]. Also, the Activity amounted to 76% in test [16]; 71% in test [17]; 33% in [18]; 65% in [19]; 11% in test [20]; 85% in [21]. The figures for the Activity in [22], in [23] and in [24] were 4%, 42% and 28%, respectively. Besides, the half-maximal inhibitory concentration (IC50) is 1600 nM in [4] and 37 nM in test [11]. Besides, the Ratio in test [5] turned out to be 0.09.
Turning to `CC[C@H](CO)Nc1nc(NC(=N)N)c2ncn(C(C)C)c2n1`, the Activity in [1] came to 11%; in [2] it was 17%; in test [3] it was 35%; in test [6] it was 58%; in test [7], 92%; in test [8], 4%. In addition, the Activity in [9] turned out to be 39%; in test [10] it was 86%; in [12] it was 47%; in test [13] it was 15%; in test [14] it was 25%; in [15], 24%. The Activity in test [16] was 72%; in [17], 35%; in test [18], 43%; in test [19], 61%; in test [20], 15%; in test [21], 95%. Further, the values for the Activity in test [22], in test [23] and in [24] were 4%, 59% and 36%, respectively. For the same compound, the IC50 was 4500 nM in [4] and 140 nM in test [11]. The Ratio in [5] turned out to be 0.08.
